This is one part of a sample in which hits are shown more often than they occur.
ABCB6 inh MLPCN – blocks the human ABCB6 transporter. hit rate 0.19% among 360,000. Q9NP58. K562-ABCB6 porphyrin accumulation, flow cytometry, 1 h; stronger effect = lower value. fluorescence ratio to DMSO, % at 10 µM;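 active means fluorescence ratio to DMSO below 75%, the collection mean minus 3 SD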;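 further: signal is porphyrin accumulated inside mitochondria; 100% equals median channel fluorescence of DMSO control wells; lower ratio means ABCB6 inhibition with less porphyrin fluorescence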
Myeloid diff MLP – myeloid differentiation induction; ER-HoxA9 myeloid progenitors, lysozyme-GFP differentiation, flow cytometry; calls only at 10 µM; hit rate 1% among 360,000;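 active means normalized GFP-positive differentiation at or above the plate's own cutoff, the solvent-only control mean plus 3 SD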;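 further: cells exposed to compound for four days before flow analysis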
XiGFP reactiv – X-chromosome reactivation activator; AID 743238; XiGFP mouse fibroblasts, % GFP-positive cells imaging, 3 d; cells co-treated with 5-aza-dC sensitizer; scaled so ellipticine positive control = 100%; activation, % at 7.58 µM; hit rate 0.055% among 360,000;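 active means mean normalized replicate activation at least 10% and every replicate at or above 10%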;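 further: 0% = median of on-plate neutral control wells and 100% = ellipticine 6 µM median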
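Assay system: SV40-immortalized XiGFP fibroblast cells, line 68-5-11; buffer or medium: DMEM plus 5-aza-dC sensitizer; compound: one concentration, pinned; timing: compounds 3 days, fix/stain 15 min at room temperature; benchmarks: positive control ellipticine, 6 µM final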
* hit, by the source's call; i = inactive; ? = inconclusive; . = no result given; + = active, no number.

SMILES	ABCB6 inh MLPCN	Myeloid diff MLP	XiGFP reactiv
CC(=O)NC(Cc1ccccc1F)C(=O)NC1CCN(C(=O)c2cnccn2)CC1 (stereo not given)	107	i	.
CC(C)Oc1ccc(S(=O)(=O)N2CCCCC2)cc1NC(=O)CN1C(=O)NC(C)(c2ccccc2)C1=O (stereo not given)	99	i	1
COc1ccc(-c2cc(C(F)(F)F)n3ncc(C(=O)NCC4CCCO4)c3n2)cc1OC (stereo not given)	64*	i	.
N#CCC(=O)Nc1ccc(C(=O)NCC(c2ccco2)N2CCCCC2)cc1 (stereo not given)	88	+	0
CC(C)NC(=O)Nc1ccc2c(c1)C(=O)N([C@@H](C)CO)C[C@@H](C)[C@H](CN(C)Cc1ccc3c(c1)OCO3)OCCCC[C@@H](C)O2	.	.	4
COc1ccccc1NC(=O)N(C)C[C@@H]1Oc2cc(Br)ccc2S(=O)(=O)N([C@H](C)CO)C[C@H]1C	.	.	0
Cc1ccc(N2C3=C(C(=O)CC(C)(C)C3)C(c3cn(C)nc3C)C3=C2CC(C)(C)CC3=O)cc1	160	+	0
CCCC#Cc1ccc2c(c1)O[C@H](CN(C)C(=O)CN(C)C)[C@H](C)CN([C@H](C)CO)S2(=O)=O	.	.	0
Cc1ccccc1C1C(C#N)=C2N=C(N)c3ccccc3N2C2=C1C(=O)CCC2 (stereo not given)	94	i	0
Cc1ccc(S(=O)(=O)Nc2cccc3c2O[C@H](CN(C)Cc2ccc(C(F)(F)F)cc2)[C@@H](C)CN([C@H](C)CO)C3=O)cc1	.	.	0
COc1ccc(CN(C)C[C@H]2OCCCC[C@@H](C)Oc3ccc(NC(=O)NC(C)C)cc3C(=O)N([C@@H](C)CO)C[C@@H]2C)cc1	.	.	0
Cc1ccc(NC(=O)CCc2nnc3ccc(NCc4ccco4)nn23)cc1F	104	+	0
CC(=O)Nc1ccccc1-c1nc2cc(C#N)c(C#N)cc2[nH]c1=O	97	i	0
CC(=O)N(C)C[C@@H]1Oc2ncc(C#CCC3CCCC3)cc2C(=O)N([C@H](C)CO)C[C@H]1C	.	.	-1
CC1CC2C3CCC4=CC(=O)C=CC4(C)C3(F)C(O)CC2(C)C1(O)C(=O)CO (stereo not given)	105	i	1
COCC(=O)Nc1ccc2c(c1)C(=O)N(C)C[C@@H](OC)[C@@H](C)CN[C@H](C)CO2	.	.	1
CC(C)Cc1ccc(C(C)C(=O)O)cc1 (stereo not given)	206	+	0
COc1cc(F)c(C2=CC(=O)C[C@H](c3ccc4c(c3)OCO4)C2)cc1F	97	i	0
CCC(C)[C@H](NC(=O)Nc1ccc(S(N)(=O)=O)cc1)C(=O)O (stereo not given in full)	94	i	0
c1ccc2c(c1)CC1(CCCCC1)n1nnnc1-2	97	+	.
CCCNC(=O)c1ccccc1NC(=O)c1ccccc1N(C)S(=O)(=O)c1ccc(C)cc1	111	+	.
CCC(C)(C)C1CCc2nc3ccccc3c(C(=O)OC(C)C(=O)Nc3c(C)n(C)n(-c4ccccc4)c3=O)c2C1 (stereo not given)	88	+	0
C[C@@H]1CN([C@H](C)CO)C(=O)c2cccc(N(C)C)c2O[C@@H]1CN(C)S(=O)(=O)c1cn(C)cn1	.	.	-1
CCn1c(SCc2nc3sc(C(=O)O)c(C)c3c(=O)[nH]2)nnc1-c1ccc(Cl)cc1	97	.	0
CS(=O)(=O)c1ccc(C(=O)OCC(=O)NC23CC4CC(CC(C4)C2)C3)cc1[N+](=O)[O-]	105	i	0
SMILES	ABCB6 inh MLPCN	Myeloid diff MLP	XiGFP reactiv
COc1ccccc1-c1cnc2c(c1)C(=O)N([C@H](C)CO)C[C@@H](C)[C@H](CN(C)Cc1ccc(F)cc1)O2	.	.	-1
O=C(CCl)N1N=C(c2ccco2)CC1c1ccco1 (stereo not given)	103	?	0
C=CCc1cccc(/C=N/NC(=O)CCC(=O)Nc2ccc(F)cc2)c1O	96	+	0
CN1C(=O)N(c2cccc3ccccc23)C(n2cncn2)C1(C)C (stereo not given)	99	i	.
COc1ccc(CC(=O)NC(=S)Nc2cccc(C)c2)cc1	139	+	0
CN(C)C(=O)C[C@H]1C[C@@H]2c3cc(NC(=O)c4ccc5c(c4)OCO5)ccc3O[C@@H]2[C@@H](CO)O1	.	.	0
CC1CCN(C2=NC(=O)/C(=C/c3ccccc3F)S2)CC1	93	i	0
CC(=O)Nc1ccc(NC(=O)CSc2ccc(-c3cccnc3)nn2)cc1	105	i	0
CCOc1cccc(C(=O)N(Cc2ccco2)C2CCS(=O)(=O)C2)c1 (stereo not given)	99	i	.
C[C@@H]1CN([C@@H](C)CO)C(=O)c2cccc(NS(=O)(=O)c3ccc(Cl)cc3)c2O[C@H]1CN(C)C	.	.	0
C[C@@H]1CN([C@H](C)CO)C(=O)c2cc(NS(=O)(=O)c3ccc(F)cc3)ccc2O[C@@H](C)CCCCO[C@@H]1CN(C)Cc1ccc(C(=O)O)cc1	.	.	0
C[C@H]1CN([C@@H](C)CO)C(=O)c2cccc(NS(C)(=O)=O)c2O[C@@H]1CN(C)C(=O)Nc1ccccc1	.	.	0
CC(C)c1ccc(N(C)C(=O)Cc2c(C(=O)O)n(C)c3ccccc23)cc1	99	+	0
COc1ccc(/C=C/C(=O)O)cc1Cl	103	i	0
C=CCn1c(=N)n(CC(=O)c2cccc([N+](=O)[O-])c2)c2ccccc21	94	i	0
COc1ccc2c3c(n(C)c2c1)[C@H](CO)NCC31CCN(C(=O)c2cccc(F)c2)CC1	.	.	0
CC(C)COC(=O)N(C)C[C@H]1OCc2ccccc2-c2c(n(C)c3ccccc23)C(=O)N([C@@H](C)CO)C[C@H]1C	.	.	-1
CC(C)NC(=O)N1C[C@@H]2[C@H](c3ccccc31)[C@H](CO)N2Cc1ccc(Cl)cc1	.	.	0
CCCCCCCC/C=C\CCCCCCCC(=O)O	108	i	0
COc1ccc(-c2c(C#N)c(SCC(=O)c3cc4ccccc4oc3=O)nc(C)c2C(=O)Nc2ccccc2)cc1	95	?	0
COc1cccc(NC(=O)N(C)C[C@H]2Oc3ncc(C4=CCCCC4)cc3C(=O)N([C@H](C)CO)C[C@@H]2C)c1	.	.	0
O=C(/C=C/c1ccc([N+](=O)[O-])cc1)Nc1cccc(C(=O)Nc2ccccc2C(=O)O)c1	123	+	0
Cc1cccc(S(=O)(=O)c2c(N)n(Cc3ccco3)c3nc4ccccc4nc23)c1	100	+	.
CC1(C)CC(=O)C=C(Nc2ccc(O)c(C(=O)O)c2)C1	86	i	0
CCCNC(=O)c1ccc(N2CCC3(CC2)CC(c2ccccc2)=NO3)c(NC(=O)c2ccccc2)c1	81	+	0
Cc1ccc(S(=O)(=O)N(C)C[C@H]2Oc3ccc(NS(=O)(=O)c4c(C)noc4C)cc3C(=O)N([C@H](C)CO)C[C@@H]2C)cc1	.	.	-1
OCCNc1ncnc2ccc(Br)cc12	70*	i	.
Cc1noc(C)c1S(=O)(=O)N(C)C[C@@H]1Oc2ccc(NS(=O)(=O)c3ccc(Cl)cc3)cc2CC(=O)N([C@H](C)CO)C[C@H]1C	.	.	0
CC(C)CCn1c(CN2CCN(c3cccc(Cl)c3)CC2)nc2c1c(=O)n(C)c(=O)n2C	97	+	0
